Results published in ChEMBL document CHEMBL1143845, “In vitro activities of isavuconazole and other antifungal agents against Candida bloodstream isolates” (2007).
Converted amounts (≈) assume the structure as drawn.

Key:
Type in all cases: functional
[1] = tested on: Candida; assay: Antifungal activity against Candida sp. bloodstream isolates by broth microdilution method
In short: (§1)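 CLSI M27-A2 broth microdilution in RPMI 1640 buffered to pH 7.0 with 0.165 M MOPS. Consecutive blood-culture isolates were subcultured at least twice on Sabouraud dextrose agar. Final inoculum was 0.5 × 103 to 2.5 × 10^3 cells/ml against twofold drug dilutions, incubated in air at 35°C for 24–48 h. MIC was read visually as no growth or ≥50% growth reduction versus drug-free control, depending on agent.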

[2] = tested on: Candida albicans; assay: Antifungal activity against Candida albicans bloodstream isolates by broth microdilution method; in short: as §1
[3] = tested on: Nakaseomyces glabratus; assay: Antifungal activity against Candida glabrata bloodstream isolates by broth microdilution method; in short: as §1
[4] = tested on: Pichia kudriavzevii; assay: Antifungal activity against Candida krusei bloodstream isolates by broth microdilution method; in short: as §1
[5] = tested on: Candida parapsilosis; assay: Antifungal activity against Candida parapsilosis bloodstream isolates by broth microdilution method; conditions: Lodderomyces parapsilosis; in short: as §1
[6] = Antifungal activity against Candida tropicalis bloodstream isolates by broth microdilution method; in short: as §1

Compound `Nc1nc(=O)[nH]cc1F` [FLUCYTOSINE] has an MIC50 [1] of 0.063 µg/mL (≈ 0.488 µM), an MIC90 [1] of 2 µg/mL (≈ 15.5 µM) and an MIC50 [2] of 0.125 µg/mL (≈ 0.968 µM). For the same compound, the MIC90 [2] was 0.25 µg/mL (≈ 1.94 µM), the MIC50 [3] was 0.063 µg/mL (≈ 0.488 µM) and the MIC90 [3] was 0.063 µg/mL (≈ 0.488 µM). The MIC50 [4] was 16 µg/mL (≈ 124 µM), the MIC90 [4] was 16 µg/mL (≈ 124 µM) and the MIC50 [5] was 0.125 µg/mL (≈ 0.968 µM). It also gave an MIC90 [5] of 0.125 µg/mL (≈ 0.968 µM), an MIC50 [6] of 0.125 µg/mL (≈ 0.968 µM) and an MIC90 [6] of 128 µg/mL (≈ 992 µM).

With `C[C@@H](c1ncncc1F)[C@](O)(Cn1cncn1)c1ccc(F)cc1F` [VORICONAZOLE] the MIC50 [1] was 0.031 µg/mL (≈ 0.0887 µM), the MIC90 [1] was 0.5 µg/mL (≈ 1.43 µM) and the MIC50 [2] was 0.016 µg/mL (≈ 0.0458 µM). The MIC90 [2] was 0.031 µg/mL (≈ 0.0887 µM), the MIC50 [3] was 0.5 µg/mL (≈ 1.43 µM) and the MIC90 [3] was 2 µg/mL (≈ 5.73 µM). The MIC50 [4] was 0.5 µg/mL (≈ 1.43 µM), the MIC90 [4] was 1 µg/mL (≈ 2.86 µM) and the MIC50 [5] was 0.031 µg/mL (≈ 0.0887 µM). It also gave an MIC90 [5] of 0.125 µg/mL (≈ 0.358 µM), an MIC50 [6] of 0.063 µg/mL (≈ 0.18 µM) and an MIC90 [6] of 0.125 µg/mL (≈ 0.358 µM).

With `C[C@@H](c1nc(-c2ccc(C#N)cc2)cs1)[C@](O)(Cn1cncn1)c1cc(F)ccc1F` [ISAVUCONAZOLE] the MIC50 [1] was 0.016 µg/mL (≈ 0.0366 µM), the MIC90 [1] was 0.5 µg/mL (≈ 1.14 µM) and the MIC50 [2] was 0.002 µg/mL (≈ 0.00457 µM). The MIC90 [2] was 0.004 µg/mL (≈ 0.00914 µM), the MIC50 [3] was 0.25 µg/mL (≈ 0.571 µM) and the MIC90 [3] was 0.5 µg/mL (≈ 1.14 µM). It also gave an MIC50 [4] of 0.5 µg/mL (≈ 1.14 µM), an MIC90 [4] of 0.5 µg/mL (≈ 1.14 µM) and an MIC50 [5] of 0.016 µg/mL (≈ 0.0366 µM). The MIC90 [5] was 0.031 µg/mL (≈ 0.0709 µM), the MIC50 [6] was 0.031 µg/mL (≈ 0.0709 µM) and the MIC90 [6] was 0.063 µg/mL (≈ 0.144 µM).

In the case of `OC(Cn1cncn1)(Cn1cncn1)c1ccc(F)cc1F` [FLUCONAZOLE], the MIC50 [1] is reported as 1 µg/mL (≈ 3.27 µM), the MIC90 [1] is reported as 16 µg/mL (≈ 52.2 µM) and the MIC50 [2] is reported as 0.5 µg/mL (≈ 1.63 µM). The MIC90 [2] was 1 µg/mL (≈ 3.27 µM), the MIC50 [4] was 32 µg/mL (≈ 104 µM) and the MIC90 [4] was 64 µg/mL (≈ 209 µM). It also gave an MIC50 [5] of 1 µg/mL (≈ 3.27 µM), an MIC90 [5] of 2 µg/mL (≈ 6.53 µM) and an MIC50 [6] of 1 µg/mL (≈ 3.27 µM). The MIC90 [6] was 1 µg/mL (≈ 3.27 µM).

With `C[C@@H]1[C@H](O)[C@@H](C)/C=C/C=C/C=C/C=C/C=C/C=C/C=C/[C@H](O[C@@H]2O[C@H](C)[C@@H](O)[C@H](N)[C@@H]2O)C[C@@H]2O[C@](O)(C[C@@H](O)C[C@@H](O)[C@H](O)CC[C@@H](O)C[C@@H](O)CC(=O)O[C@H]1C)C[C@H](O)[C@H]2C(=O)O` (stereo in doubt) [AMPHOTERICIN B] the MIC50 [1] was 0.25 µg/mL (≈ 0.271 µM), the MIC90 [1] was 0.5 µg/mL (≈ 0.541 µM) and the MIC50 [2] was 0.25 µg/mL (≈ 0.271 µM). For the same compound, the MIC90 [2] was 0.5 µg/mL (≈ 0.541 µM), the MIC50 [3] was 0.5 µg/mL (≈ 0.541 µM) and the MIC90 [3] was 0.5 µg/mL (≈ 0.541 µM). It also gave an MIC50 [4] of 0.5 µg/mL (≈ 0.541 µM), an MIC90 [4] of 0.5 µg/mL (≈ 0.541 µM) and an MIC50 [5] of 0.25 µg/mL (≈ 0.271 µM). The MIC90 [5] was 0.5 µg/mL (≈ 0.541 µM), the MIC50 [6] was 0.5 µg/mL (≈ 0.541 µM) and the MIC90 [6] was 0.5 µg/mL (≈ 0.541 µM).

`CCC(C)n1ncn(-c2ccc(N3CCN(c4ccc(OCC5COC(Cn6cncn6)(c6ccc(Cl)cc6Cl)O5)cc4)CC3)cc2)c1=O` (stereo not given) [ITRACONAZOLE] showed an MIC50 [1] of 0.016 µg/mL (≈ 0.0227 µM), an MIC90 [1] of 0.25 µg/mL (≈ 0.354 µM) and an MIC50 [2] of 0.008 µg/mL (≈ 0.0113 µM). It also gave an MIC90 [2] of 0.016 µg/mL (≈ 0.0227 µM), an MIC50 [3] of 0.5 µg/mL (≈ 0.709 µM) and an MIC90 [3] of 1 µg/mL (≈ 1.42 µM). The MIC50 [4] was 0.5 µg/mL (≈ 0.709 µM), the MIC90 [4] was 0.5 µg/mL (≈ 0.709 µM) and the MIC50 [5] was 0.016 µg/mL (≈ 0.0227 µM). It also gave an MIC90 [5] of 0.063 µg/mL (≈ 0.0893 µM), an MIC50 [6] of 0.031 µg/mL (≈ 0.0439 µM) and an MIC90 [6] of 0.031 µg/mL (≈ 0.0439 µM).
